Laboratory results from ChEMBL document CHEMBL2177098, “Synthesis and evaluation of novel ¹⁸F labeled 2-pyridinylbenzoxazole and 2-pyridinylbenzothiazole derivatives as ligands for positron emission tomography (PET) imaging of β-amyloid plaques” (J Med Chem, 2012).

Tests used:
[1] = system: Intestine; test: Drug uptake in ICR mouse intestine assessed per organ at 370 kBq/100 ul, iv at 30 mins by gamma-counting analysis; assay type: ADME, organism-based; conditions: in vivo, 0.5 h
How it was run: (§1)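 Male ICR mice (5 weeks, about 20 g) got 18F tracer in saline (370 KBq per 100 μL) via tail vein; n = 5 per time point, killed at 2, 10, 30, 60 min. Organs removed and γ-counted against diluted injectate; expressed as % injected dose per organ.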

[2] = system: Intestine; test: Drug uptake in ICR mouse intestine assessed per organ at 370 kBq/100 ul, iv at 10 mins by gamma-counting analysis; assay type: ADME, organism-based; conditions: in vivo; how it was run: as §1
[3] = system: Intestine; test: Drug uptake in ICR mouse intestine assessed per organ at 370 kBq/100 ul, iv at 2 mins by gamma-counting analysis; assay type: ADME, organism-based; conditions: in vivo; how it was run: as §1
[4] = system: Stomach; test: Drug uptake in ICR mouse stomach assessed per organ at 370 kBq/100 ul, iv at 60 mins by gamma-counting analysis; assay type: ADME, organism-based; conditions: in vivo, 1 h
How it was run: (§2)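 Normal male ICR mice (5 weeks, about 20 g) received the ¹⁸F tracer in saline (370 KBq per 100 μL) by tail-vein injection. Groups of n = 5 were killed at 2, 10, 30 and 60 min. Organs were removed, weighed and γ-counted against diluted aliquots of the injectate, giving % dose per gram. Stomach and intestine were expressed per organ. The brain ratio is 2 min/60 min uptake. Values are mean ± SD.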

[5] = system: Stomach; test: Drug uptake in ICR mouse stomach assessed per organ at 370 kBq/100 ul, iv at 30 mins by gamma-counting analysis; assay type: ADME, organism-based; conditions: in vivo, 0.5 h; how it was run: as §1
[6] = system: Stomach; test: Drug uptake in ICR mouse stomach assessed per organ at 370 kBq/100 ul, iv at 10 mins by gamma-counting analysis; assay type: ADME, organism-based; conditions: in vivo; how it was run: as §1
[7] = system: Stomach; test: Drug uptake in ICR mouse stomach assessed per organ at 370 kBq/100 ul, iv at 2 mins by gamma-counting analysis; assay type: ADME, organism-based; conditions: in vivo; how it was run: as §1
[8] = system: Kidney; test: Drug uptake in ICR mouse kidney at 370 kBq/100 ul, iv at 60 mins by gamma-counting analysis; assay type: ADME, organism-based; conditions: in vivo, 1 h
How it was run: (§3)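 Male ICR mice (5 weeks, about 20 g) got 18F tracer in saline (370 KBq per 100 μL) via tail vein; n = 5 per time point, killed at 2, 10, 30, 60 min. Organs weighed and γ-counted; percent dose per gram wet tissue from comparison with diluted injectate aliquots.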

[9] = system: Kidney; test: Drug uptake in ICR mouse kidney at 370 kBq/100 ul, iv at 30 mins by gamma-counting analysis; assay type: ADME, organism-based; conditions: in vivo, 0.5 h; how it was run: as §3
[10] = system: Kidney; test: Drug uptake in ICR mouse kidney at 370 kBq/100 ul, iv at 10 mins by gamma-counting analysis; assay type: ADME, organism-based; conditions: in vivo; how it was run: as §3
[11] = system: Lung; test: Drug uptake in ICR mouse lung at 370 kBq/100 ul, iv at 60 mins by gamma-counting analysis; assay type: ADME, organism-based; conditions: in vivo, 1 h; how it was run: as §3
[12] = system: Kidney; test: Drug uptake in ICR mouse kidney at 370 kBq/100 ul, iv at 2 mins by gamma-counting analysis; assay type: ADME, organism-based; conditions: in vivo; how it was run: as §3
[13] = system: Lung; test: Drug uptake in ICR mouse lung at 370 kBq/100 ul, iv at 30 mins by gamma-counting analysis; assay type: ADME, organism-based; conditions: in vivo, 0.5 h; how it was run: as §3
[14] = system: Lung; test: Drug uptake in ICR mouse lung at 370 kBq/100 ul, iv at 10 mins by gamma-counting analysis; assay type: ADME, organism-based; conditions: in vivo; how it was run: as §3
[15] = system: Lung; test: Drug uptake in ICR mouse lung at 370 kBq/100 ul, iv at 2 mins by gamma-counting analysis; assay type: ADME, organism-based; conditions: in vivo; how it was run: as §3
[16] = system: Spleen; test: Drug uptake in ICR mouse spleen at 370 kBq/100 ul, iv at 60 mins by gamma-counting analysis; assay type: ADME, organism-based; conditions: in vivo, 1 h; how it was run: as §3
[17] = system: Spleen; test: Drug uptake in ICR mouse spleen at 370 kBq/100 ul, iv at 10 mins by gamma-counting analysis; assay type: ADME, organism-based; conditions: in vivo; how it was run: as §3
[18] = system: Spleen; test: Drug uptake in ICR mouse spleen at 370 kBq/100 ul, iv at 30 mins by gamma-counting analysis; assay type: ADME, organism-based; conditions: in vivo, 0.5 h; how it was run: as §3
[19] = system: Spleen; test: Drug uptake in ICR mouse spleen at 370 kBq/100 ul, iv at 2 mins by gamma-counting analysis; assay type: ADME, organism-based; conditions: in vivo; how it was run: as §3
[20] = system: Liver; test: Drug uptake in ICR mouse liver at 370 kBq/100 ul, iv at 60 mins by gamma-counting analysis; assay type: ADME, organism-based; conditions: in vivo, 1 h; how it was run: as §3
[21] = system: Liver; test: Drug uptake in ICR mouse liver at 370 kBq/100 ul, iv at 30 mins by gamma-counting analysis; assay type: ADME, organism-based; conditions: in vivo, 0.5 h; how it was run: as §3
[22] = system: Liver; test: Drug uptake in ICR mouse liver at 370 kBq/100 ul, iv at 2 mins by gamma-counting analysis; assay type: ADME, organism-based; conditions: in vivo; how it was run: as §3
[23] = system: Liver; test: Drug uptake in ICR mouse liver at 370 kBq/100 ul, iv at 10 mins by gamma-counting analysis; assay type: ADME, organism-based; conditions: in vivo; how it was run: as §3
[24] = system: Heart; test: Drug uptake in ICR mouse heart at 370 kBq/100 ul, iv at 60 mins by gamma-counting analysis; assay type: ADME, organism-based; conditions: in vivo, 1 h; how it was run: as §3
[25] = system: Heart; test: Drug uptake in ICR mouse heart at 370 kBq/100 ul, iv at 30 mins by gamma-counting analysis; assay type: ADME, organism-based; conditions: in vivo, 0.5 h; how it was run: as §3
[26] = system: Heart; test: Drug uptake in ICR mouse heart at 370 kBq/100 ul, iv at 10 mins by gamma-counting analysis; assay type: ADME, organism-based; conditions: in vivo; how it was run: as §3
[27] = system: Brain; test: Drug uptake in ICR mouse brain at 370 kBq/100 ul, iv at 60 mins by gamma-counting analysis; assay type: ADME, organism-based; conditions: in vivo, 1 h; how it was run: as §3
[28] = system: Heart; test: Drug uptake in ICR mouse heart at 370 kBq/100 ul, iv at 2 mins by gamma-counting analysis; assay type: ADME, organism-based; conditions: in vivo; how it was run: as §3
[29] = system: Brain; test: Drug uptake in ICR mouse brain at 370 kBq/100 ul, iv at 30 mins by gamma-counting analysis; assay type: ADME, organism-based; conditions: in vivo, 0.5 h; how it was run: as §3
[30] = system: Brain; test: Drug uptake in ICR mouse brain at 370 kBq/100 ul, iv at 10 mins by gamma-counting analysis; assay type: ADME, organism-based; conditions: in vivo; how it was run: as §3
[31] = system: Brain; test: Drug uptake in ICR mouse brain at 370 kBq/100 ul, iv at 2 mins by gamma-counting analysis; assay type: ADME, organism-based; conditions: in vivo; how it was run: as §3
[32] = system: Blood; test: Drug uptake in ICR mouse blood at 370 kBq/100 ul, iv at 30 mins by gamma-counting analysis; assay type: ADME, organism-based; conditions: in vivo, 0.5 h; how it was run: as §3
[33] = system: Blood; test: Drug uptake in ICR mouse blood at 370 kBq/100 ul, iv at 60 mins by gamma-counting analysis; assay type: ADME, organism-based; conditions: in vivo, 1 h; how it was run: as §3
[34] = system: Blood; test: Drug uptake in ICR mouse blood at 370 kBq/100 ul, iv at 10 mins by gamma-counting analysis; assay type: ADME, organism-based; conditions: in vivo; how it was run: as §3
[35] = system: Blood; test: Drug uptake in ICR mouse blood at 370 kBq/100 ul, iv at 2 mins by gamma-counting analysis; assay type: ADME, organism-based; conditions: in vivo; how it was run: as §3
[36] = system: Brain; test: Drug uptake in healthy human brain at 370 KBq/100 ul after 1 hr by autoradiographic analysis; assay type: ADME, tissue-based; conditions: in vitro
[37] = Displacement of [125I]-IMPY from amyloid beta (1 to 42) fibrils after 2 hrs by gamma-counting analysis
How it was run: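 Competition binding with aggregated Aβ1-42 fibrils and [125I]IMPY (60000−100000 cpm/100 μL) in 0.05% BSA (1 mL total); inhibitors 10⁻⁴−10^−8.5 M in ethanol. Incubated 37 °C for 2 h, then GF/B vacuum filtration with PBS (0.02 M, pH 7.4) washes and γ counting. Three repeats; IC50 converted to Ki by Cheng−Prusoff.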

[38] = system: Brain; test: Drug uptake in wild type C57BL6 mouse brain at 370 KBq/100 ul after 1 hr by autoradiographic analysis; assay type: ADME, tissue-based; conditions: in vitro
How it was run: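 Paraffin brain sections from 12-month-old male control C57BL6 mice were deparaffinized through xylene and graded ethanol, then held in PBS (0.2 M, pH 7.4) for 30 min. They were incubated with the ¹⁸F tracer (370 KBq per 100 μL) for 1 h at room temperature. Sections were washed in 40% EtOH, rinsed with water for 1 min, dried, and exposed to a phosphor plate for 2 h. The same sections were then stained with thioflavin S.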

[39] = n-Octanol-PBS buffer partition coefficient, log D of the compound at 1.5 MBq after 3 mins at pH 7.4; assay type: physicochemical
How it was run: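 The tracer was partitioned between n-octanol and PBS by vortexing for 3 min at room temperature, then centrifuged for 5 min at 3000 rpm. Samples of the octanol (50 μL) and aqueous (500 μL) layers were counted. log D is the log of the octanol/PBS counts-per-gram ratio. The octanol layer was repartitioned until values were consistent. Measured in triplicate and repeated three times.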

[40] = system: Brain; test: Ratio of drug uptake in brain at 2 mins to drug uptake in brain at 60 mins in ICR mouse at 370 KBq/100 ul, iv; assay type: ADME, organism-based; conditions: in vivo; how it was run: as §2
[41] = system: Bone; test: Drug uptake in ICR mouse bone at 370 kBq/100 ul, iv at 60 mins by gamma-counting analysis; assay type: ADME, organism-based, Bone element; conditions: in vivo, 1 h; how it was run: as §3
[42] = system: Bone; test: Drug uptake in ICR mouse bone at 370 kBq/100 ul, iv at 30 mins by gamma-counting analysis; assay type: ADME, organism-based, Bone element; conditions: in vivo, 0.5 h; how it was run: as §3
[43] = system: Bone; test: Drug uptake in ICR mouse bone at 370 kBq/100 ul, iv at 2 mins by gamma-counting analysis; assay type: ADME, organism-based, Bone element; conditions: in vivo; how it was run: as §3
[44] = system: Bone; test: Drug uptake in ICR mouse bone at 370 kBq/100 ul, iv at 10 mins by gamma-counting analysis; assay type: ADME, organism-based, Bone element; conditions: in vivo; how it was run: as §3
[45] = system: Intestine; test: Drug uptake in ICR mouse intestine assessed per organ at 370 kBq/100 ul, iv at 60 mins by gamma-counting analysis; assay type: ADME, organism-based; conditions: in vivo, 1 h; how it was run: as §1

Drug uptake [1]: 28.65 %ID | Drug uptake [2]: 22.9 %ID | Drug uptake [3]: 10.81 %ID | Drug uptake [4]: 12.02 %ID | Drug uptake [5]: 12.93 %ID | Drug uptake [6]: 12.32 %ID | Drug uptake [7]: 5.08 %ID | Drug uptake [8]: 2.54 % ID/g | Drug uptake [9]: 3.73 % ID/g | Drug uptake [10]: 4.79 % ID/g | Drug uptake [11]: 2.34 % ID/g | Drug uptake [12]: 8.51 % ID/g | Drug uptake [13]: 2.81 % ID/g | Drug uptake [14]: 3.15 % ID/g | Drug uptake [15]: 5.3 % ID/g | Drug uptake [16]: 1.79 % ID/g | Drug uptake [17]: 2.64 % ID/g | Drug uptake [18]: 2.18 % ID/g | Drug uptake [19]: 4.13 % ID/g | Drug uptake [20]: 4.21 % ID/g | Drug uptake [21]: 6.47 % ID/g | Drug uptake [22]: 14.22 % ID/g | Drug uptake [23]: 9.32 % ID/g | Drug uptake [24]: 2.5 % ID/g | Drug uptake [25]: 3.16 % ID/g | Drug uptake [26]: 3.35 % ID/g | Drug uptake [27]: 1.78 % ID/g | Drug uptake [28]: 5.5 % ID/g | Drug uptake [29]: 2.06 % ID/g | Drug uptake [30]: 2.05 % ID/g | Drug uptake [31]: 4.05 % ID/g | Drug uptake [32]: 3.16 % ID/g | Drug uptake [33]: 2.74 % ID/g | Drug uptake [34]: 3.04 % ID/g | Drug uptake [35]: 5.07 % ID/g | Drug uptake [36]: Not Active | Ki [37]: 76.9 nM | Drug uptake [38]: Not Active | logD at 0.05 h [39]: 2.86 | Ratio [40]: 2.28 | Drug uptake [41]: 3.93 % ID/g | Drug uptake [42]: 2.46 % ID/g | Drug uptake [43]: 1.75 % ID/g | Drug uptake [44]: 1.92 % ID/g | Drug uptake [45]: 25.16 %ID
SMILES: CNc1ccc(-c2nc3cc(OCCOCCOCC[18F])ccc3o2)cn1
